Experimental data published in ChEMBL document CHEMBL5149991 (J Med Chem, 2021).

Tests used:
Histamine H3 receptor [1] = biological target: T1, Histamine H3 receptor (Homo sapiens, UniProt Q9Y5N1); test: Displacement of [3H]UR-PI294 from human histamine H3 receptor stably expressed in baculovirus infected Sf9 cell membrane co-expressing G-alphai2 and G-beta1gamma2 incubated for 60 mins by scintillation counting analysis; assay type: cell membranes
Procedure, shortened: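 hH3R + Gαi2 + Gβ1γ2 expressed in Sf9 membranes. […] Mean ± SEM from N independent experiments in triplicate.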

Histamine H2 receptor [2] = biological target: T2, Histamine H2 receptor (Homo sapiens, UniProt P25021); test: Displacement of [3H]UR-DE257 from human histamine H2 receptor stably expressed in baculovirus infected Sf9 cell membrane co-expressing RG-Salpha S incubated for 60 mins by scintillation counting analysis; assay type: cell membranes
Histamine H1 receptor = Histamine H1 receptor (Homo sapiens, UniProt P35367)
[3] = Chemical stability in pH 7.4 buffer measured at 0 to 2 weeks by HPLC analysis; assay type: physicochemical; conditions: time 0-2 weeks
Histamine H4 receptor = Histamine H4 receptor (Homo sapiens, UniProt Q9H3N8)
Histamine H3 receptor [4] = biological target: T1, Histamine H3 receptor
D(3) dopamine receptor [5] = biological target: T3, D(3) dopamine receptor (Homo sapiens, UniProt P35462); test: Displacement of [3H]N-methylspiperone from human D3 receptor stably expressed in HEK293T cells co-expressing luciferase and CEK incubated for 140 mins by radioligand competition binding based assay; assay type: cell-based
D(2) dopamine receptor [6] = biological target: T4, D(2) dopamine receptor (Homo sapiens, UniProt P14416); test: Displacement of [3H]N-methylspiperone from human D2 long receptor stably expressed in HEK293T cells co-expressing luciferase and CEK incubated for 140 mins by radioligand competition binding based assay; assay type: cell-based
D(3) dopamine receptor [7] = biological target: T3, D(3) dopamine receptor; test: Agonist activity at human D3 receptor stably expressed in HEK293T cells co-expressing ElucN-betaarr2 hD3R-ElucC by beta-arrestin2 recruitment assay; assay type: functional, cell-based
Histamine H2 receptor [8] = biological target: T2, Histamine H2 receptor; test: Agonist activity at human histamine H2 receptor stably expressed in HEK293T cells co-expressing NlucN-mGs/hH2R-NlucC assessed as induction of mini-Gs protein recruitment using furimazine as substrate measured for 45 mins by luminescence assay
D(2) dopamine receptor [9] = biological target: T4, D(2) dopamine receptor; assay type: functional, cell-based, HEK293T
Histamine H2 receptor [10] = biological target: T2, Histamine H2 receptor; test: Agonist activity at human histamine H2 receptor stably expressed in HEK293T cells co-expressing ARRB2 incubated for 60 mins by beta-arrestin2 recruitment assay; assay type: functional, cell-based
Histamine H2 receptor [11] = biological target: T5, Histamine H2 receptor (Cavia porcellus, UniProt P47747); test: Agonist activity at guinea pig histamine H2 receptor stably transfected in HEK293T cells co-expressing NlucN-mGs/gpH2R-NlucC by mini-G protein recruitment assay; assay type: functional, cell-based
Histamine H2 receptor [12] = biological target: T5, Histamine H2 receptor; test: Agonist activity at histamine H2 receptor in spontaneous beating guinea pig right atrium assessed as increase in heart beat; assay type: functional, tissue-based, Right cardiac atrium

Sequence of Histamine H1 receptor (P35367 whole entry): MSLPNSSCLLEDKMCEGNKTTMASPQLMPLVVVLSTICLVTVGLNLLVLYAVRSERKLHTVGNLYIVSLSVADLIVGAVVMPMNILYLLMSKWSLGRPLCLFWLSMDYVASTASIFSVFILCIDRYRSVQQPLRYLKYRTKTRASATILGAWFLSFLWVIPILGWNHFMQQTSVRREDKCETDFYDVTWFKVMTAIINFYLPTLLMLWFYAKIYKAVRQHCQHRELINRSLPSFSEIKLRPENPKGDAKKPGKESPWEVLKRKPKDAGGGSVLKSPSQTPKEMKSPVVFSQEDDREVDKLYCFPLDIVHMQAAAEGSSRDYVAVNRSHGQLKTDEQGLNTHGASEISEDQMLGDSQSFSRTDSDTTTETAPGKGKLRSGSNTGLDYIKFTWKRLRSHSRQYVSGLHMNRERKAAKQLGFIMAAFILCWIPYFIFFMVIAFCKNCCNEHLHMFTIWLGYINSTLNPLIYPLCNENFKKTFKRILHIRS
T2 sequence (P25021 whole entry): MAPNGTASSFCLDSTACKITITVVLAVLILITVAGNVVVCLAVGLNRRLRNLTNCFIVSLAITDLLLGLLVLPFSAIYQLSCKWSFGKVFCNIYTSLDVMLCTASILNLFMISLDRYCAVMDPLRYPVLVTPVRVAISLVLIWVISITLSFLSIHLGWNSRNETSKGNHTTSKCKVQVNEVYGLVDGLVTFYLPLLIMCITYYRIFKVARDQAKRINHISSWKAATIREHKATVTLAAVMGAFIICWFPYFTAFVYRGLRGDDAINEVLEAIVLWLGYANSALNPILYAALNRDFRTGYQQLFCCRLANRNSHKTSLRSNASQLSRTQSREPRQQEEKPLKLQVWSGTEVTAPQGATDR
T1 sequence (Q9Y5N1 whole entry): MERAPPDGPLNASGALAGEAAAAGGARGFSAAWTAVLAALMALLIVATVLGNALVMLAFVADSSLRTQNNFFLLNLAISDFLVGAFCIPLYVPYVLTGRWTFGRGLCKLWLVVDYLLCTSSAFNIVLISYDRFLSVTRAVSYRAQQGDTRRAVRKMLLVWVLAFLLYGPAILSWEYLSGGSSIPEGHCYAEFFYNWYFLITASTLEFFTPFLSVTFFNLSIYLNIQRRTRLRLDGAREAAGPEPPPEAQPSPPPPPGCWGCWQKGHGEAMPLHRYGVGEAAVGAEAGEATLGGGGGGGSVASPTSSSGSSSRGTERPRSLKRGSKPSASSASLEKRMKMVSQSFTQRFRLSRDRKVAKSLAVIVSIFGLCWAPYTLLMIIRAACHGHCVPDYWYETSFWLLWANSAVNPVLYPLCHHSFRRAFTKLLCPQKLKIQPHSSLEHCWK
T4 sequence (P14416 whole entry): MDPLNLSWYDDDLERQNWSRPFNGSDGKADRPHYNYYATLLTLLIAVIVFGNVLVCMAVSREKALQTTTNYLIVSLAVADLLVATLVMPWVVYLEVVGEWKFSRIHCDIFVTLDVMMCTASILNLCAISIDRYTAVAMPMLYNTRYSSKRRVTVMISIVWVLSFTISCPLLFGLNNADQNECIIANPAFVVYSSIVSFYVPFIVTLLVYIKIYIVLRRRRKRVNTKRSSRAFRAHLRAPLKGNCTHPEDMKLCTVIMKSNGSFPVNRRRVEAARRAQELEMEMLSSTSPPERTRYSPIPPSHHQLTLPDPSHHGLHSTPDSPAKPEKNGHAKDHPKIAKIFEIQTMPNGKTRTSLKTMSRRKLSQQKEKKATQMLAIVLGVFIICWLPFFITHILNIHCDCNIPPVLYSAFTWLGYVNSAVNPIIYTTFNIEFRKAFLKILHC
Sequence of Histamine H4 receptor (Q9H3N8 whole entry): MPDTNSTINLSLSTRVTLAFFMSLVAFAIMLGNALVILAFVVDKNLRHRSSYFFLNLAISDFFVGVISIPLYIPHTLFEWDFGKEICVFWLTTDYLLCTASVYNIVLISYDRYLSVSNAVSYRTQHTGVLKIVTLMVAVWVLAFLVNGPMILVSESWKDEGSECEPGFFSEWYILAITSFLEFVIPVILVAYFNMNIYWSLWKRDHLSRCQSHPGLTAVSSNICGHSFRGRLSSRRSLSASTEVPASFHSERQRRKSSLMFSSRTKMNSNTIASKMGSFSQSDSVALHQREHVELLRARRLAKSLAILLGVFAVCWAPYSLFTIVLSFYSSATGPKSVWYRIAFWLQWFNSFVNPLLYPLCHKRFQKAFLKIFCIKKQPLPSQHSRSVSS
T3 sequence (P35462 whole entry): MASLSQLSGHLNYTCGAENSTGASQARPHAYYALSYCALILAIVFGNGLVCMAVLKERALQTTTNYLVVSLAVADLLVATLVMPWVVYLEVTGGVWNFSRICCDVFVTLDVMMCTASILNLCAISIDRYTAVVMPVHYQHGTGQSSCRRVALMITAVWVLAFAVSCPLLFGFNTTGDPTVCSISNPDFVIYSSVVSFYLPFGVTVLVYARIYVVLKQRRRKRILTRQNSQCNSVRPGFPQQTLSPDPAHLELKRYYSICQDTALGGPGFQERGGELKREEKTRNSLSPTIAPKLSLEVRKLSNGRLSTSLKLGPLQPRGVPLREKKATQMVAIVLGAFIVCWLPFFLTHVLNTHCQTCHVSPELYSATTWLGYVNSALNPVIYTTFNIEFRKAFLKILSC
T5 sequence (P47747 whole entry): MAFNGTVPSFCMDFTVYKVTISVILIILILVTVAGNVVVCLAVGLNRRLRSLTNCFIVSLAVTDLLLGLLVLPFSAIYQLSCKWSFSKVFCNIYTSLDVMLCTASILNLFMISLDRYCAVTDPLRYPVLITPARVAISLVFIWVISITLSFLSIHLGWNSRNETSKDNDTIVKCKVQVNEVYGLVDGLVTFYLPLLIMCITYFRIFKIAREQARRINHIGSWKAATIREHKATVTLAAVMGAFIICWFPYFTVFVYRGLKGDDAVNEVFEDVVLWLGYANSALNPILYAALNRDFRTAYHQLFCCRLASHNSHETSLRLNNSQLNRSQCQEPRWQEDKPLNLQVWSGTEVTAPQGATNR

Compound	Ki (Histamine H3 receptor [1]) [nM]	Ki (Histamine H2 receptor [2]) [nM]	Kd (Histamine H1 receptor) [nM]	Ki (Histamine H1 receptor) [nM]	Stability [3]	Kd (Histamine H4 receptor) [nM]	Ki (Histamine H4 receptor) [nM]	Kd (Histamine H3 receptor [4]) [nM]	Ki (Histamine H3 receptor [4]) [nM]	Ki (D(3) dopamine receptor [5]) [nM]	Ki (D(2) dopamine receptor [6]) [nM]	EC50 (D(3) dopamine receptor [7]) [nM]	EC50 (Histamine H2 receptor [8]) [nM]	EC50 (D(2) dopamine receptor [9]) [nM]	EC50 (Histamine H2 receptor [10]) [nM]	EC50 (Histamine H2 receptor [11]) [nM]	EC50 (Histamine H2 receptor [12]) [nM]
Cc1nc(N)oc1CCCN/C(N)=N/C(=O)NCC(C)C1CCCCC1.O=C(O)C(F)(F)F.O=C(O)C(F)(F)F (centres undefined)	8320	245	4.5	6030	Stable	16	7590										
Cc1nc(N)sc1-c1ccc(N/C(N)=N/C(=O)NCc2ccccc2)cc1	8510	214	4.5	1290		16	12000	3	8510								
Cc1ccc(CC(C)CNC(=O)/N=C(\N)NCC2CCc3nc(N)sc3C2)cc1 (centres undefined)		107	4.5	182		16	3390	3	1950								
CC(CCCc1ccccc1)CNC(=O)/N=C(\N)NCCCc1nnc(N)s1 (centres undefined)	3980		4.5	5130		16	4900			324	447	468					
Cc1nnc(CCCN/C(N)=N/C(=O)NCC(C)C2CCCCC2)s1 (centres undefined)		1050	4.5	7080		16	> 10000	3	11500								
N/C(=N\C(=O)NCc1ccccc1)NCCCc1cnc(N)s1	> 10000	26.9	4.5	5620		16	> 10000			74.1	4570	67.6	4.9	3390	49		
Cc1ccc(CC(C)CNC(=O)/N=C(\N)NCCCc2nnc(N)s2)cc1.O=C(O)C(F)(F)F.O=C(O)C(F)(F)F (centres undefined)	2340		4.5	1350	Stable	16	6920			2040	1070	> 10000				14.8	95.5
CCCN[C@H]1CCc2nc(N)sc2C1 [PRAMIPEXOLE]		13800	4.5			16							166				
CCCCCNC(=O)/N=C(\N)NCCCc1cnc(N)s1.O=C(O)C(F)(F)F.O=C(O)C(F)(F)F	> 10000	22.9	4.5	9550	Stable	16	> 10000						6.03		56.2		
Cc1nc(N)sc1-c1ccc(N/C(N)=N/C(=O)NCC(C)CCCc2ccccc2)cc1 (centres undefined)	7940	316	4.5	7590		16	6030	3	7940								
CCCCCCNC(=O)/N=C(\N)NCCCc1nnc(N)o1.O=C(O)C(F)(F)F.O=C(O)C(F)(F)F	> 10000	389	4.5	8910	Stable	16	> 10000										
N/C(=N\C(=O)NCc1ccccc1)NCC1CCc2nc(N)sc2C1 (centres undefined)		302	4.5	3890		16	5890	3	11200								
CCCCCNC(=O)/N=C(\N)Nc1ccc(-c2sc(N)nc2C)cc1.O=C(O)C(F)(F)F.O=C(O)C(F)(F)F	11500	457	4.5	3720	Stable	16	7760	3	11500								
Cc1ccc(CC(C)CNC(=O)/N=C(\N)NCCCc2cnc(N)s2)cc1 (centres undefined)	4790	64.6	4.5	2510		16	4470			229	490	1050	77.6	4470	234		
CC(CCCc1ccccc1)CNC(=O)/N=C(\N)NCC1CCc2nc(N)sc2C1 (centres undefined)	1740	110	4.5	3890		16	4070	3	1740								
CCCCCNC(=O)/N=C(\N)NCC1CCc2nc(N)sc2C1.O=C(O)C(F)(F)F.O=C(O)C(F)(F)F (centres undefined)	6610	155	4.5	5250	Stable	16	5890	3	6610								
CCCCCNC(=O)/N=C(\N)Nc1cccc(-c2sc(N)nc2C)c1.O=C(O)C(F)(F)F.O=C(O)C(F)(F)F	9550	191	4.5	6610	Stable	16	7410										
CCCCCNC(=O)/N=C(/N)NCCCc1nnc(C)s1.O=C(O)C(F)(F)F	> 10000	2190	4.5	> 10000	Stable	16	> 10000										
Cc1ccc(CC(C)CNC(=O)/N=C(\N)Nc2ccc(-c3sc(N)nc3C)cc2)cc1 (centres undefined)	8320	331	4.5	1820		16	6310	3	8320								
Cc1nc(N)sc1-c1ccc(N/C(N)=N/C(=O)NCCCCCCNC(=O)/N=C(\N)Nc2ccc(-c3sc(N)nc3C)cc2)cc1	1950	347	4.5	2140		16	2140										
Cc1nc(N)sc1-c1ccc(N/C(N)=N/C(=O)NC2CCCCC2)cc1	12300	550	4.5	5500		16	6920	3	12300								
